Laboratory results reported in ChEMBL document CHEMBL3124845, “Synthesis, neuronal activity and mechanisms of action of halogenated enaminones” (Eur J Med Chem, 2014).
The source made the active and inactive calls. The rule behind the calls is not given here.

Key:
Hippocampus [1] = assay: Anticonvulsant activity in Sprague-Dawley rat hippocampus assessed as inhibition of population spike amplitude at >= 100 uM preincubated for 6 mins followed by compound washout measured after 10 mins by […]; type: functional, tissue-based
Summary of the method: (§1)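 Extracellular recording of population spikes in coronal hippocampal slices from male Sprague-Dawley rats (100–150 g), aCSF 29–31 C. Spike amplitude measured from the positive peak to the negative tip; readings taken in control, 6 min into compound and 10 min after washout. Concentration-response run up to […]; mean and standard error.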

Hippocampus [2] = assay: Anticonvulsant activity in Sprague-Dawley rat hippocampus assessed as inhibition of population spike amplitude at 10 uM preincubated for 6 mins followed by compound washout measured after 10 mins by […]; type: functional; summary of the method: as §1
Mus musculus [3] = assay: Anticonvulsant activity in CF1 mouse at 100 to 300 mg/kg, ip after 30 mins; type: functional, organism-based
Summary of the method: (§2)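 Male CF1 mice; compound dissolved or suspended in 30% polyethylene glycol 400, given intraperitoneally at 30, 100 and 300 mg/kg. Protection scored in maximal electroshock and subcutaneous pentylenetetrazole seizure tests, with rotorod for neurotoxicity, read at 30 min and 4 h after dosing.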

Hippocampus [4] = assay: Anticonvulsant activity in Sprague-Dawley rat hippocampus assessed as inhibition of population spike amplitude preincubated for 6 mins followed by compound washout measured after 10 mins by […]; type: functional, tissue-based; summary of the method: as §1
Pyramidal neuron = assay: Anticonvulsant activity in Sprague-Dawley rat hippocampus CA1 pyramidal neurons assessed as suppression of EPSC amplitude at 10 uM at -60mV holding potential measured 15 to 20 mins post compound washout by voltage-clamp electrophysiology; type: functional, cell-based
Summary of the method: (§3)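 Coronal hippocampal slices ([…]) from halothane-anaesthetised male Sprague-Dawley rats (100–150 g), submerged in carbogenated aCSF at 29–31 C, 2–3 mL/min. Blind whole-cell patch of CA1 pyramidal cells with K-gluconate pipette solution (pH 7.3); voltage clamp near rest (60 mV). EPSCs evoked by afferent stimulation; two responses 30 s apart averaged; compound at […].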

[5] = Anticonvulsant activity in Sprague-Dawley rat hippocampus CA1 pyramidal neurons assessed as suppression of action potential firing frequency at 10 uM by voltage-clamp electrophysiology relative to control; type: functional, Pyramidal neuron; conditions: in the assay text read “current-clamp” for “voltage-clamp”
Mus musculus [6] = assay: Anticonvulsant activity in CF1 mouse at <100 mg/kg, ip after 30 mins; type: functional, organism-based; summary of the method: as §2
[7] = Anticonvulsant activity in Sprague-Dawley rat hippocampus CA1 pyramidal neurons assessed as suppression of EPSC amplitude at 10 uM by voltage-clamp electrophysiology in presence of GABA transaminase inhibitor vigabatrin; type: functional, Pyramidal neuron
[8] = Anticonvulsant activity in Sprague-Dawley rat hippocampus CA1 pyramidal neurons assessed as suppression of EPSC amplitude at 10 uM by voltage-clamp electrophysiology in presence of GABA-B receptor antagonist CGP55845; type: functional, Pyramidal neuron
[9] = Anticonvulsant activity in Sprague-Dawley rat hippocampus CA1 pyramidal neurons assessed as suppression of EPSC amplitude at 10 uM at -60mV holding potential by voltage-clamp electrophysiology relative to control; type: functional, Pyramidal neuron; summary of the method: as §3

COC(=O)C1C(=O)C=C(Nc2ccc(I)cc2I)CC1c1ccccc1 (stereo not drawn)
inhibition (Hippocampus [1]): inactive | inhibition at 10 µM (Hippocampus [2]): 8.5%

CCOC(=O)C1C(=O)C=C(Nc2ccc(I)cc2I)CC1c1ccccc1 (stereo not drawn)
inhibition (Hippocampus [1]): inactive | inhibition at 10 µM (Hippocampus [2]): 4%

COC(=O)C1C(=O)C=C(Nc2ccc(Br)cc2Br)CC1C (stereo not drawn)
inhibition (Hippocampus [1]): inactive | Activity (Mus musculus [3]): Active | inhibition at 10 µM (Hippocampus [2]): -25%

CC1CC(=O)C=C(Nc2ccc(Br)cc2Br)C1 (stereo not drawn)
inhibition (Hippocampus [1]): inactive | inhibition at 10 µM (Hippocampus [2]): 8%

CCOC(=O)C1CCC(Nc2ccc(Br)cc2Br)=CC1=O (stereo not drawn)
inhibition (Hippocampus [1]): inactive | inhibition at 10 µM (Hippocampus [2]): 35%

CCOC(=O)C1C(=O)C=C(Nc2ccc(Cl)cc2Cl)CC1C (stereo not drawn)
inhibition (Hippocampus [1]): inactive | EC50 (Hippocampus [4]): 10000 nM | inhibition at 10 µM (Hippocampus [2]): -24.6%

CC1(C)CCC(Nc2ccc(Br)cc2Br)=CC1=O
inhibition (Hippocampus [1]): inactive | inhibition at 10 µM (Hippocampus [2]): -18.2%

CCOC(=O)C1C(=O)C=C(Nc2ccc(Br)cc2Br)CC1C (stereo not drawn)
Activity (Pyramidal neuron): Active | inhibition (Hippocampus [1]): inactive | Activity [5]: 76.3% | EC50 (Hippocampus [4]): 1900 nM | inhibition (Hippocampus [4]): Dose-dependent effect | Activity (Mus musculus [6]): Active | inhibition at 10 µM (Hippocampus [2]): -34.7% | Activity [7]: 3.9% | Activity [8]: 16.6% | Activity [9]: 47.5%

O=C1C=C(Nc2ccc(Br)cc2Br)CCC1
inhibition (Hippocampus [1]): inactive | inhibition at 10 µM (Hippocampus [2]): -23.7%

COC(=O)C1C(=O)C=C(Nc2ccc(Br)cc2Br)CC1c1ccccc1 (stereo not drawn)
Activity (Pyramidal neuron): Active | inhibition (Hippocampus [1]): inactive | Activity [5]: 39.2% | EC50 (Hippocampus [4]): 2100 nM | inhibition (Hippocampus [4]): Dose-dependent effect | Activity (Mus musculus [6]): Active | inhibition at 10 µM (Hippocampus [2]): -72.2% | Activity [7]: 40% | Activity [8]: 16.6% | Activity [9]: 31.2%
